Compound activity deposited in PubChem by several laboratories.
Most compounds without a hit are left out; they make up all but 2.9% or so of the library.
SENP6 inh = inhibitors of human SENP6 protease; Q9GZR1; Recombinant SENP6 catalytic domain, aminoluciferin luminescence; inhibition, % at 10 µM; 1.8% of 330,000 active; AID 2599;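 active means inhibition above about 50% at the single tested dose, limit read from the data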
SENP7 block = SENP7 protease inhibition | recombinant SENP7, Z-RLRGG-aminoluciferin luminescence, 40 min | inhibition, % at 5 µM | 1.5% of 330,000 active | AID 434973;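 active means inhibition above about 50% at the single test dose, limit read from the data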
SENP8 block-1 = SENP8 (human) protease inhibition; Q96LD8; recombinant SENP8, Nedd8 substrate fluorescence; inhibition, % at 20 µM; 0.64% of 360,000 active; AID 602440; in the data active means inhibition mostly above about 40%, no sharp cut-off; inactive means mostly below about 27%
Target sequence (Q96LD8 whole entry, looked up): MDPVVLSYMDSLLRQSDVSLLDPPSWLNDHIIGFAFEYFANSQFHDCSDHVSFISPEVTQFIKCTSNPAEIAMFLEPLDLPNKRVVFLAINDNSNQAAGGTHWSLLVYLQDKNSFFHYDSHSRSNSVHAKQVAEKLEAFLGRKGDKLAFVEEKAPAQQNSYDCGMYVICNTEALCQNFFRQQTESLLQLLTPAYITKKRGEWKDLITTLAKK
SENP8 block-2 = inhibitors of human SENP8 protease; AID 2540; Q96LD8; purified SENP8, Z-RLRGG-aminoluciferin cleavage, luminescence; 1.2% of 330,000 active; inhibition, % at 10 µM; in the data active means inhibition above about 50%
HSP90 refold inh = inhibitors of HSP90 luciferase refolding in rabbit reticulocyte lysate; AID 1789; luciferase refolding luminescence, 3 h; 0.91% of 290,000 active; inhibition, % at 5.6 µM;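 active means inhibition above the screen-wide mean plus 3 SD, computed separately per campaign, cut at about 16% in these data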;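 further: inhibitors lower the luminescence because luciferase stays unfolded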
SENP1 inh = inhibitors of human SENP1 SUMO protease catalytic domain | recombinant SENP1 catalytic domain, CyPet-SUMO1-YPet FRET cleavage | inhibition, % at 10 µM | 0.21% of 360,000 active | AID 624204 | Q9P0U3;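 active means inhibition at least 30% at 10 µM, raw YFP signal under a set limit, fluorescence ratio 0.5 to 1.5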
Target sequence (Q9P0U3 419-644 limits assumed): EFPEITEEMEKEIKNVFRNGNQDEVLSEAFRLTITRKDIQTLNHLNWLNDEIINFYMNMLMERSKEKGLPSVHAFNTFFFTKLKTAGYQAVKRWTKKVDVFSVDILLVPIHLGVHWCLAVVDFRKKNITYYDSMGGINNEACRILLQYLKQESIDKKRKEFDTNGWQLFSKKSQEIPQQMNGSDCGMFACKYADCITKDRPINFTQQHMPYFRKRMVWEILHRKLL
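Material: hSENP1 catalytic domain, recombinant; medium: Tris pH 8 with BME, BSA, NP40 and catalase; compound: single concentration of 10 µM compound, 0.5% DMSO final; technique: FRET read of cyan and yellow fluorescence; timing: 50 min enzyme reaction, room temperature, light-protected; reagent: SFCypet-SUMO1-SFYpet substrate at 25 nM; control set: no-enzyme low, enzyme-DMSO high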
HSP90 confirm = HSP90 inhibition, confirmation assay; shares compounds with HSP90 refold inh; rabbit reticulocyte lysate, luciferase refolding luminescence, 3 h; inhibition, % at 5.9 µM; 64% of 2,300 active; AID 1846; in the data active means inhibition above about 18%
FLuc counter = blocks native firefly luciferase in HSP90 counter-screen. 48% of 2,300 active. AID 1847. shares compounds with HSP90 refold inh. inhibition, % at 5.9 µM. purified native firefly luciferase, luminescence;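 active means inhibition above the mean inhibition of all tested sample wells plus 3 SD, cut at about 10% in these data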
SENP8 confirm = human SENP8 inhibition, confirmed; Recombinant SENP8, Z-RLRGG-aminoluciferin luminescence, 60 min; inhibition, % at 12.5 µM; 40% of 6,200 active; shares compounds with SENP7 block;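 active means mean inhibition across replicates above about 50%, limit read from the data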
SENP6 conf = confirmation of human SENP6 protease inhibitors | shares compounds with SENP7 block | recombinant SENP6, Z-RLRGG-aminoluciferin luminescence | inhibition, % at 12.5 µM | 58% of 6,200 active | AID 488915
SENP7 conf = human SENP7 inhibition, confirmed | shares compounds with SENP7 block | recombinant SENP7, Z-RLRGG-aminoluciferin luminescence, 40 min | AID 488917 | 69% of 6,200 active | inhibition, % at 12.5 µM
Casp3 SENP sel = inhibits human caspase-3 in SENP selectivity test; shares compounds with SENP7 block; purified caspase-3, Z-DEVD-aminoluciferin luminescence, 60 min; inhibition, % at 12.5 µM; 60% of 6,200 active; AID 488918;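 active means mean inhibition above about 50%, limit read from the data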
SENP luc ctr = luminescence interference (SENP counter-screen). shares compounds with SENP7 block. Pre-incubated SENP8/Z-RLRGG-aminoluciferin, luciferase luminescence interference. inhibition, % at 12.5 µM. 39% of 6,200 active. AID 488919;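 active means mean inhibition above about 50% when retested at one dose, limit read from the data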
A number is an active result; – = inactive; · = not tested or not shown.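 How the source made its calls, unless noted: active means mean inhibition above about 50% in the one-dose retest (limit read from the data); inactive means the rest.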

SMILES	SENP6 inh	SENP7 block	SENP8 block-1	SENP8 block-2	HSP90 refold inh	SENP1 inh	HSP90 confirm	FLuc counter	SENP8 confirm	SENP6 conf	SENP7 conf	Casp3 SENP sel	SENP luc ctr
O=C(Nc1ccc2ccccc2c1)c1ccc(Cl)cc1	–	50.9	–	–	22.6	–	36.6	17.2	–	–	–	67.2	–
CC(C)(C)c1ccc(/C=C2\SC(=O)N(CCNC(=O)c3cccc(S(=O)(=O)N4CCOCC4)c3)C2=O)cc1	90.7	90.4	–	81.9	20.7	–	74.4	70.2	–	59.0	73.6	54.8	–
CCCC(=O)Nc1ccc(-c2nc3cc(C)c(C)cc3o2)c(O)c1	–	–	–	–	–	–	·	·	·	·	·	·	·
O=C(COc1cccc(F)c1)Nc1nc(-c2cccnc2)cs1	–	–	–	–	·	–	·	·	·	·	·	·	·
O=C(Nc1cccc(O)c1)c1noc2c1CCc1ccccc1-2	97	99	–	96	40	–	61	54	94	96	102	94	92
CCC(C)c1ccc(NC(=O)c2cccs2)cc1 (centres undefined)	90.1	84.4	–	86.5	17.4	–	24.3	–	92.4	92.6	99.1	76.1	82.2
CCCN1C=CC(=C2C(=O)c3ccccc3C2=O)C=C1	94.6	93.2	–	89.8	91.7	–	96.0	91.2	93.3	97.9	101.6	98.1	60.1
Cc1ccc(C(=O)Nc2ccc3ccccc3c2)cc1	91.4	97.2	–	87.4	68.8	–	75.7	69.1	–	51.3	100.6	89.0	–
Cc1ccc(S(=O)(=O)Nc2ccccc2C(=O)N2CCCCC2C)c(C)c1NS(C)(=O)=O (centres undefined)	–	–	–	–	–	–	·	·	·	·	·	·	·
Cc1cccc(N(O)C(=O)Nc2cccc(Cl)c2)c1	–	–	–	–	26.2	–	62.5	–	·	·	·	·	·
CS(=O)(=O)N(CC(=O)N1CCCC1)C1CCCCC1	·	·	–	·	·	–	·	·	·	·	·	·	·
CCOc1ccc(S(=O)(=O)N(CC)CC)cc1NC(=O)c1ccc(N2CCCC2=O)cc1	–	–	–	–	–	–	·	·	·	·	·	·	·
COc1cc(-c2ccc3cc(OC)c(OC)c(OC)c3c2)cc(OC)c1OC	·	·	–	·	·	–	·	·	·	·	·	·	·
COCCCNC(=O)c1cccn2c(=O)c3cc4ccccc4cc3nc12	81.7	–	–	85.4	17.1	–	26.1	17.7	–	–	–	–	–
CCOC(=O)c1ccc(N/C=C2/CCCC(C)C2=O)cc1 (centres undefined)	–	–	–	–	–	–	·	·	·	·	·	·	·
Cc1ccc(C(=O)NCCn2cc(SCC(=O)Nc3cc(C)on3)c3ccccc32)cc1	–	–	–	–	29	–	31	–	·	·	·	·	·
COc1ccc2cc(C(=O)N3CCc4ccccc43)[nH]c2c1	86	93	–	53	22	–	–	–	–	–	–	–	–
CCCCCCN1C=CC(=C2C(=O)c3ccccc3C2=O)C=C1	87.1	75.9	–	85.5	48.5	48.1	83.9	77.9	–	–	–	–	–
COc1ccc(C(=O)Nc2nnc(SCC(=O)NCc3ccco3)s2)c(OC)c1	56.8	52.3	–	–	42.6	–	62.0	60.3	–	–	68.1	58.8	–
COc1ccc(/C=C/c2nc3ccccc3c(=O)o2)cc1	90	78	–	84	79	–	87	14	71	71	83	63	65
Fc1cccc(-c2ncc(-c3ccccc3)o2)c1	·	·	–	·	·	–	·	·	·	·	·	·	·
O=C(Nc1nc2cc3c(cc2s1)OCCO3)c1ccncc1	–	–	–	–	–	–	·	·	·	·	·	·	·
CCC(=O)Nc1cc2nn(-c3ccc(C)cc3)nc2cc1C	–	51	–	–	51	–	75	67	–	–	–	–	–
O=C(O)c1ccc(-c2nc(-c3cccc(C(F)(F)F)c3)cs2)cc1	·	·	–	·	–	–	·	·	·	·	·	·	·
O=C(N/N=C/c1ccc(OCC(=O)N2CCCCC2)cc1)c1ccccc1	–	–	–	–	–	–	·	·	·	·	·	·	·
CC(C)C(=O)Nc1ccc(NC(=O)c2ccccn2)cn1	–	–	–	–	37	–	37	27	·	·	·	·	·
CCOc1ccccc1C(=O)Nc1ccc(S(=O)(=O)Nc2nccc(C)n2)cc1	–	–	–	–	–	–	·	·	·	·	·	·	·
Nc1ccc2oc(-c3ccccn3)nc2c1	–	–	–	–	–	–	·	·	·	·	·	·	·
CC(=O)CC(=O)Nc1ccc(Cl)cn1	–	–	–	–	–	–	·	·	·	·	·	·	·
Cc1ccc(S(=O)(=O)Oc2cccc(/C=N/n3cnnc3)c2)cc1	–	–	–	–	–	–	·	·	·	·	·	·	·
